Assay results pooled from the literature.
Protocols differ between the studies behind these lines.
Medium: Caco-2

SMILES	conditions	Papp B→A
CCCCCCOC(=O)NC(=N)c1ccc(NCc2nc3cc(C(=O)N(CCC(=O)OCC)c4ccccn4)ccc3n2C)cc1	5 µM, 2 h	1.1 ×10⁻⁶ cm/s
N#C[C@@]1(c2ccc3c(N)ncnn23)O[C@H](CO)[C@@H](O)[C@H]1O	10 µM, 2 h	25.4 ×10⁻⁶ cm/s
N#Cc1ccc(C[C@H](Nc2c(Nc3ccc(Br)cc3)c(=O)c2=O)C(=O)N2CCc3ccccc32)cc1	100 µM, 2 h	249 ×10⁻⁶ cm/s
C[C@@H]1O[C@@H](O[C@H]2[C@H](Oc3cc(O)c4c(c3)O[C@H](c3ccc(O)cc3)CC4=O)O[C@H](CO)[C@@H](O)[C@@H]2O)[C@H](O)[C@H](O)[C@H]1O	100 µg/mL, 2 h	8.02 ×10⁻⁶ cm/s
Cc1cc(C)c(CNC(=O)c2cc(Cl)c3c(c2C)O[C@@](C)([C@H]2CC[C@H](N(C)C)CC2)O3)c(=O)[nH]1	30 µM	19 ×10⁻⁶ cm/s
N#Cc1ccc(C[C@H](NC(=O)c2cc3cc(F)ccc3[nH]2)C(=O)N2CCc3ccccc32)cc1	100 µM, 2 h	386 ×10⁻⁶ cm/s
CC[C@]1(O)C[C@@H]2CN(CCc3c([nH]c4ccccc34)[C@@](C(=O)OC)(c3cc4c(cc3OC)N(C)[C@H]3[C@@](O)(C(=O)OC)[C@H](OC(C)=O)[C@]5(CC)C=CCN6CC[C@]43[C@@H]65)C2)C1	10 µM, 2 h	22.9 ×10⁻⁶ cm/s
O=C(CCc1ccc(O)cc1)c1c(O)cc(O)cc1O	100 µg/mL, 2 h	12.2 ×10⁻⁶ cm/s
Cc1ccc(N(c2ccc(NC(=O)CN(C)c3ccccc3N3CCCC3=O)cc2)C(C)C)cc1		2.52 ×10⁻⁶ cm/s
O=c1cc(-c2ccccc2)oc2cc(O)c(O)c(O)c12	100 µg/mL, 2 h	2.76 ×10⁻⁶ cm/s
N#Cc1ccc(C[C@H](Nc2ncc(-c3ccc(F)cc3)o2)C(=O)N2CCc3ccccc32)cc1	100 µM, 2 h	200 ×10⁻⁶ cm/s
O=C(CCc1ccc(O)cc1)c1c(O)cc(O)cc1O[C@@H]1O[C@H](CO)[C@@H](O)[C@H](O)[C@H]1O	100 µg/mL, 2 h	5.39 ×10⁻⁶ cm/s
C[C@H]1O[C@@H](O[C@H]2[C@@H](O)C[C@H](O[C@H]3[C@@H](O)C[C@H](O[C@H]4CC[C@@]5(C)[C@H](CC[C@@H]6[C@@H]5C[C@@H](O)[C@]5(C)[C@@H](C7=CC(=O)OC7)CC[C@]65O)C4)O[C@@H]3C)O[C@@H]2C)C[C@H](O)[C@@H]1O	10 µM, 2 h	13.6 ×10⁻⁶ cm/s
